{"source": "ChEMBL document CHEMBL1151890", "about": "“Synthesis and SAR of amino acid-derived heterocyclic progesterone receptor full and partial agonists” (Bioorg Med Chem Lett, 2009)", "type_in_all_cases": "ADME, organism-based", "key": {"[1]": {"test": "Cmax in rat at 2 mg/kg, po", "design": "dose 2 mg/kg, route oral", "conditions": "in vivo", "in_short": "(§1)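 Rats were dosed both intravenously and orally, at 1.1 or 1.2 mg/kg iv and 2.0 or 2.3 mg/kg po. Plasma parameters were derived from these dosings. Values are means of three experiments with standard deviation.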"}, "[2]": {"test": "Oral bioavailability in rat at 2 mg/kg", "conditions": "in vivo", "in_short": "as §1"}, "[3]": {"test": "Half life in rat at 2 mg/kg, po", "design": "dose 2 mg/kg, route oral", "conditions": "in vivo", "in_short": "as §1"}, "[4]": {"test": "AUC (0 to t) in rat at 2 mg/kg, po", "design": "dose 2 mg/kg, route oral", "conditions": "plasma", "in_short": "as §1"}}, "data": [{"smiles": "CC(C)CC(c1nnnn1C)N(CC(C)C)c1ccc(C#N)c(Cl)c1", "note": "(centres undefined)", "values": [{"measurement": "Cmax", "setting": "[1]", "value": 146, "unit": "ng/mL"}, {"measurement": "bioavailability", "setting": "[2]", "value": 100, "unit": "%"}, {"measurement": "half-life", "setting": "[3]", "value": 8.9, "unit": "h"}, {"measurement": "AUC(0-t)", "setting": "[4]", "value": 572, "unit": "ng·h/mL"}]}]}
